Reference: ChEMBL document CHEMBL1140700, “Substituted pyrazoles as hepatoselective HMG-CoA reductase inhibitors: discovery of (3R,5R)-7-[2-(4-fluoro-phenyl)-4-isopropyl-5-(4-methyl-benzylcarbamoyl)-2H-pyrazol-3-yl]-3,5-dihydroxyheptanoic acid (PF-3052334) as a candidate for the treatment of hypercholesterolemia” (J Med Chem, 2008)

How the values were obtained:
[1] = target: T1, 3-hydroxy-3-methylglutaryl-coenzyme A reductase (Rattus norvegicus, UniProt P51639); test: Inhibition of HMG-CoA reductase in Sprague-Dawley rat liver microsomes; parameters: species or system Microsome
T1 sequence (P51639 whole entry): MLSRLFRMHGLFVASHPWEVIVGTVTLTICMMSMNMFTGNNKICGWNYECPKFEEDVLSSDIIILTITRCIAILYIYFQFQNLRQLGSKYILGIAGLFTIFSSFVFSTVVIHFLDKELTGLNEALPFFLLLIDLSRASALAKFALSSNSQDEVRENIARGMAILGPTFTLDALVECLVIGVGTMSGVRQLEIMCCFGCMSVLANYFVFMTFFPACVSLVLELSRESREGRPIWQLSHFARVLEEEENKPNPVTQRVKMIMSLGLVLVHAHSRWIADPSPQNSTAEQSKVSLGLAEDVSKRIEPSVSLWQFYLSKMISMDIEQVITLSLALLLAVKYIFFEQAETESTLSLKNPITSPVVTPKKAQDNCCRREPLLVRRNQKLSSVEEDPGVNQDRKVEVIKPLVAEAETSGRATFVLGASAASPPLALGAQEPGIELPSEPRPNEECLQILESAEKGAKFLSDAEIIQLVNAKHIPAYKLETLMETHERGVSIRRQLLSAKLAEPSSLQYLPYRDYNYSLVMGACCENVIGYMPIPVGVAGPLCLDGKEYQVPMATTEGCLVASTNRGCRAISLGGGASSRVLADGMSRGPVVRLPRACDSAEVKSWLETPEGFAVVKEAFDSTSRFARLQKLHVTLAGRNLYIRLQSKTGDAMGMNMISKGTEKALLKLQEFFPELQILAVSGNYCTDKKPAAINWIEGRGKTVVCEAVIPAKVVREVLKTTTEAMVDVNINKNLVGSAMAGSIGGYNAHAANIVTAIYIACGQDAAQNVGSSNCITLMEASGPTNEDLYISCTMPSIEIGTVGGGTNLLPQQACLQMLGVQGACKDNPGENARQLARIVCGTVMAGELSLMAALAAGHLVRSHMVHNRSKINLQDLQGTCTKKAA
How it was run: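 Rat liver microsomes (35 µg/mL) in 100 mM NaH2PO4, 10 mM imidazole, 10 mM EDTA, preincubated with compound in DMSO 0.5 h on ice; 14C-HMG-CoA (0.024 µCi) with 15 mM NADPH and 25 mM DTT added, 0.75 h at 37 °C. Stopped with HCl, lactonized to mevalonolactone, anion-exchange resin separation, scintillation counting; IC50 by curve fit.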

Hepatocyte [2] = test: Inhibition of cholesterol synthesis in rat hepatocytes; assay type: functional, cell-based
How it was run: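 Frozen rat hepatocytes on collagen-coated wells, 10^5 cells/well, grown 24 h in DMEM/10% FBS/10 mM HEPES. Compound preincubation 4 h, then 1 µCi/mL 14C acetic acid for 4 h more.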

Syrian golden hamster [3] = test: Inhibition of cholesterol synthesis in Goldern Syrian hamster blood at 10 mg/kg, po after 2 to 4 hrs relative to control; assay type: functional; conditions: Mesocricetus auratus, read-out: Inhibition
How it was run: (§1)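 Hamsters on chow with 2.5% cholestyramine from 3 days prior; oral gavage of vehicle or compound (10 mpk), n = 8/group. At 2 h (2–4 h arm) or 4 h (4–6 h arm) postdose, i.p. 80 µCi 14C sodium acetate in 0.9% NaCl; euthanized 2 h later, cardiac blood, plasma saponified and extracted, 14C cholesterol counted; % change vs untreated controls.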

L6 = test: Inhibition of cholesterol synthesis in rat L6 cells; assay type: functional, cell-based
Hepatocyte [4] = test: Ratio of IC50 for cholesterol synthesis in rat myocytes to rat hepatocytes; assay type: functional
Syrian golden hamster [5] = test: Inhibition of cholesterol synthesis in Golden Syrian hamster blood at 10 mg/kg, po after 4 to 6 hrs relative to control; assay type: functional; conditions: Mesocricetus auratus, read-out: Inhibition; how it was run: as §1
Cavia porcellus [6] = test: Reduction of LDL level in chow fed Hartley guinea pig serum at 20 mg/kg/day, po for 7 days relative to rosuvastatin; assay type: functional, Hartely; parameters: scale not given: the % may be the effect or the level left
How it was run: (§2)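 Male Hartley guinea pigs (300–500 g) on chow diet 5025, acclimated ≥1 week; vehicle or compound suspension by daily oral gavage at 10 or 20 mpk (n = 8/group) for 7 days; sacrificed 2 h after final dose; LDL cholesterol as mean % change from vehicle group.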

Cavia porcellus [7] = test: Reduction of LDL level in po dosed Hartley guinea pig plasma after 7 days; assay type: functional; conditions: Hartely, 168 h
Cavia porcellus [8] = test: Reduction of LDL level in chow fed Hartley guinea pig serum at 10 mg/kg/day, po for 7 days relative to rosuvastatin; assay type: functional, Hartely; parameters: scale not given: the % may be the effect or the level left; conditions: in the assay text read “20 mg/kg/day” for “10 mg/kg/day”; how it was run: as §2
[9] = Lipophilicity, log P of the compound; assay type: physicochemical; conditions: octanol/water

Compound	IC50 [1] [nM]	LogP [9]	IC50 (Hepatocyte [2]) [nM]	% change in cholesterol synthesis vs control at 10 mg/kg (Syrian golden hamster [3]) [%]	IC50 (L6) [nM]	Ratio IC50 (Hepatocyte [4])	Percent change in cholesterol synthesis vs control at 10 mg/kg (Syrian golden hamster [5]) [%]	Activity (Cavia porcellus [6]) [%]	ED50 (Cavia porcellus [7]) [mg/kg]	Activity (Cavia porcellus [8]) [%]
CC(C)c1c(C(=O)N(C)Cc2cccc(F)c2F)nn(-c2ccc(F)cc2)c1CC[C@@H](O)C[C@@H](O)CC(=O)[O-].[Na+]	9	–	0.6	-81	5700	9500	-22	-45	–	–
CC(C)c1c(C(=O)N(C)[C@H](C)c2ccccc2)nn(-c2ccc(F)cc2)c1CC[C@@H](O)C[C@@H](O)CC(=O)[O-].[Na+]	–	–	0.3	-62	1900	–	-10	–	–	-11
CC(C)c1c(C(=O)N(C)[C@@H](C)c2ccccc2)nn(-c2ccc(F)cc2)c1CC[C@@H](O)C[C@@H](O)CC(=O)O	–	–	3.5	–	41000	–	–	–	–	–
CC(C)c1c(C(=O)NCc2ccc(C(=O)N(C)C)cc2)nn(-c2ccc(F)cc2)c1CC[C@@H](O)C[C@@H](O)CC(=O)O	25	–	23	–	21000	–	–	–	–	–
COCc1c(C(C)C)nc(C(C)C)c(/C=C/[C@@H](O)C[C@@H](O)CC(=O)O)c1-c1ccc(F)cc1 [CERIVASTATIN]	–	–	1.7	–	3	–	–	–	–	–
CC(C)c1c(C(=O)N2CCCCC2c2ccccc2)nn(-c2ccc(F)cc2)c1CC[C@@H](O)C[C@@H](O)CC(=O)O (stereo partly specified)	6.1	–	1.1	–	330	–	–	–	–	–
Cc1cccc(CN(C)C(=O)c2nn(-c3ccc(F)cc3)c(CC[C@@H](O)C[C@@H](O)CC(=O)[O-])c2C(C)C)c1.[Na+]	6.1	–	0.6	-72	4800	8000	–	-15	–	–
COCc1cccc(CNC(=O)c2nn(-c3ccc(F)cc3)c(CC[C@@H](O)C[C@@H](O)CC(=O)[O-])c2C(C)C)c1.[Na+]	7	–	0.7	-71	1800	2600	-19	-42	–	–
CC(C)c1c(C(=O)N(Cc2ccccc2)C(C)C)nn(-c2ccc(F)cc2)c1CC[C@@H](O)C[C@@H](O)CC(=O)O	9.8	–	10	–	9800	–	–	–	–	–
CC(C)c1c(C(=O)N(C)Cc2ccc(F)cc2)nn(-c2ccc(F)cc2)c1CC[C@@H](O)C[C@@H](O)CC(=O)O	6.6	–	0.5	-71	6000	–	–	–	–	–
Cc1ccc(CN(C)C(=O)c2nn(-c3ccc(F)cc3)c(CC[C@@H](O)C[C@@H](O)CC(=O)O)c2C(C)C)cc1	9.9	–	1.8	–	4000	–	–	–	–	–
CC(C)c1c(C(=O)N(C)Cc2ccc(F)cc2F)nn(-c2ccc(F)cc2)c1CC[C@@H](O)C[C@@H](O)CC(=O)[O-].[Na+]	7	–	2.1	-82	4400	2100	-17	-32	–	–
CC(C)c1c(C(=O)N(C)Cc2ccccc2)nn(-c2ccc(F)cc2)c1CC[C@@H](O)C[C@@H](O)CC(=O)[O-].[Na+]	5.9	–	0.2	-61	3100	16000	-16	-20	–	–
COc1ccc(CN(C)C(=O)c2nn(-c3ccc(F)cc3)c(CC[C@@H](O)C[C@@H](O)CC(=O)O)c2C(C)C)cc1	12	–	0.3	-57	5800	–	–	–	–	–
CC(C)c1c(CC[C@@H](O)C[C@@H](O)CC(=O)O)nn(-c2ccc(F)cc2)c1C(=O)NCc1ccccc1	520	–	–	–	–	–	–	–	–	–
CC(C)c1c(C(=O)N2CCCC2c2ccccc2)nn(-c2ccc(F)cc2)c1CC[C@@H](O)C[C@@H](O)CC(=O)O (stereo partly specified)	7.3	–	4	–	130	–	–	–	–	–
CC[C@H](C)C(=O)O[C@H]1C[C@H](O)C=C2C=C[C@H](C)[C@H](CC[C@@H](O)C[C@@H](O)CC(=O)O)[C@H]21 [PRAVASTATIN]	13	-0.67	17	–	7600	450	–	–	100	–

Continued by falling IC50 [1], values first:

IC50 [1] [nM]	LogP [9]	Compound	IC50 (Hepatocyte [2]) [nM]	% change in cholesterol synthesis vs control at 10 mg/kg (Syrian golden hamster [3]) [%]	IC50 (L6) [nM]	Ratio IC50 (Hepatocyte [4])	Percent change in cholesterol synthesis vs control at 10 mg/kg (Syrian golden hamster [5]) [%]	Activity (Cavia porcellus [6]) [%]	ED50 (Cavia porcellus [7]) [mg/kg]	Activity (Cavia porcellus [8]) [%]
4.8	–	CC(C)c1c(C(=O)N(C)Cc2ccccc2F)nn(-c2ccc(F)cc2)c1CC[C@@H](O)C[C@@H](O)CC(=O)O	0.5	-69	17000	–	-30	–	–	–
4.7	–	CC(C)c1c(C(=O)NCc2ccccc2)nn(-c2ccc(F)cc2)c1CC[C@@H](O)C[C@@H](O)CC(=O)O	0.3	–	100	–	–	–	–	–
3.9	–	CC(C)c1c(C(=O)N(C)Cc2cccc(F)c2)nn(-c2ccc(F)cc2)c1CC[C@@H](O)C[C@@H](O)CC(=O)O	0.2	-65	6000	–	–	–	–	–
3.8	–	CCN(Cc1ccccc1)C(=O)c1nn(-c2ccc(F)cc2)c(CC[C@@H](O)C[C@@H](O)CC(=O)O)c1C(C)C	5.5	–	4400	–	–	–	–	–
3.8	–	CC(C)c1c(C(=O)NCc2ccc(F)cc2)nn(-c2ccc(F)cc2)c1CC[C@@H](O)C[C@@H](O)CC(=O)O	0.7	–	490	–	–	–	–	–
3.1	–	CC(C)c1nc(N(C)S(C)(=O)=O)nc(-c2ccc(F)cc2)c1/C=C/[C@@H](O)C[C@@H](O)CC(=O)O [ROSUVASTATIN]	0.3	-76	250	830	-46	-42	9.3	–
2.8	–	COc1ccc(CNC(=O)c2nn(-c3ccc(F)cc3)c(CC[C@@H](O)C[C@@H](O)CC(=O)O)c2C(C)C)cc1	0.4	–	460	–	–	–	–	–
2.2	–	CC(C)c1c(C(=O)NCc2cccc(C#N)c2)nn(-c2ccc(F)cc2)c1CC[C@@H](O)C[C@@H](O)CC(=O)O	1.4	–	2400	–	–	–	–	–
2	–	CC(C)c1c(C(=O)N2CCC[C@H](c3ccccc3)C2)nn(-c2ccc(F)cc2)c1CC[C@@H](O)C[C@@H](O)CC(=O)O	0.3	-78	–	–	–	–	–	–
1.9	–	Cc1ccc(CNC(=O)c2nn(-c3ccc(F)cc3)c(CC[C@@H](O)C[C@@H](O)CC(=O)[O-])c2C(C)C)cc1.[Na+]	0.9	-74	730	810	-15	-41	3.6	–
1.5	–	CC(C)c1c(C(=O)N2CCCC(c3ccccc3)C2)nn(-c2ccc(F)cc2)c1CC[C@@H](O)C[C@@H](O)CC(=O)O (stereo partly specified)	0.4	-80	680	–	-15	–	–	–
